A selection follows.
Apaf-1 act: human Apaf-1 activation; O14727; activity change, negative = activation, % at 20 µM; 330,000 compounds, 0.31% hits; AID 489031; Apaf-1 apoptosome caspase-3 activation, DEVD-Rh110 fluorescence; hits give low values;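 active = activity change at or below -40% at 20 µM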
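Material: reconstituted apoptosome of Apaf-1, cytochrome c, caspase-9, procaspase-3; times: 30 min preincubation, 50 min reaction, room temperature; measured by: fluorescence, 540 nm emission, 480 nm excitation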
Rh110 act interf: interferes with Rh110 fluorescence, flagging false Apaf-1 activators | 980 tested, under 10 active | shares compounds with Apaf-1 act | Rh110 fluorescence interference, quenched caspase reaction, Ex480/Em540 | AID 504616 | fluorescence interference (activity change), % at 20 µM, hits read low;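 active = mean activity change at or below -40% when tested at 20 µM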
Apaf-1 act conf: confirmation of human Apaf-1 activators | reconstituted apoptosome caspase-3 activity, DEVD-Rh110 fluorescence; hits give low values | activity change, negative = activation, % at 20 µM | 980 compounds, 5% hits | shares compounds with Apaf-1 act;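 active = mean activity change at or below -40%, meaning activation of 40% or more, at 20 µM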
Starred values were filed as active, the others as inactive; · = no result given.

SMILES | Apaf-1 act | Rh110 act interf | Apaf-1 act conf
COC(=O)C1=C(C)N(Cc2ccccc2)C(=NCc2ccc(OC)cc2)N[C@H]1c1cccc(F)c1 | 56 | · | ·
O=C(Nc1ccccc1OC(F)F)c1oc2ccccc2c1COc1ccccc1 | -180* | 4 | 12
Cc1ccc(NC(=O)C2CCN(C(=O)[C@@H]3Cc4ccccc4CN3)CC2)c(C)c1 | -72* | -4 | 9
CC1=NN(c2ccccc2)C(=O)/C1=C\c1ccc(Oc2ccc([N+](=O)[O-])cc2[N+](=O)[O-])cc1 | 92 | · | ·
Cc1noc(C)c1C(=O)OC(C(=O)NC1CCCC1)c1ccc(F)cc1 (stereo not drawn) | -52* | 7 | 5
CCN1CCN(CCNC(=O)c2ccc3nc(-c4cccc(C)c4)c(-c4cccc(C)c4)nc3c2)CC1 | 47 | · | ·
CC1=C(CC(=O)c2ccccc2)C(=O)c2ccccc2C1=O | 45 | · | ·
Cc1cc2cc(CNC(=O)Nc3ccc(Cl)c(Cl)c3)ccc2n1C | 62 | · | ·
C[C@H](CCC(=O)NCC(=O)O)[C@H]1CC[C@H]2[C@@H]3[C@H](O)C[C@@H]4C[C@H](O)CC[C@]4(C)[C@H]3C[C@H](O)[C@]12C | -9 | · | ·
Cc1ccc(C(=O)Nc2ccccn2)cc1S(=O)(=O)N1CCOCC1 | 43 | · | ·
